# Assay results: ChEMBL document CHEMBL1811870, “Synthesis, gp120 binding and anti-HIV activity of fatty acid esters of 1,1-linked disaccharides” (Bioorg Med Chem, 2011)
# Activity calls are given as the source filed them. No cut-off for these calls is given here.
# How the values were obtained:
# [1] = test system: Human immunodeficiency virus 1; assay: Binding affinity to HIV1 3B R15K V3 loop of gp-120 using monomolecular film after 2 to 3 hrs by microtensiometer analysis
# Procedure, shortened: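 Glycolipid monolayers spread from hexane-chloroform-ethanol onto a pure water subphase at various initial surface pressures, with 5 min allowed for solvent evaporation, at 20°C ± 1°C. Critical pressure of insertion extrapolated to zero Δπ; surface pressure accuracy ± 0.25 mN/m.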
# [2] = test system: Human immunodeficiency virus; assay: Antiviral activity against HIV NL-Lai infected in human TZM-bl cells assessed as inhibition of viral infection after 24 hrs by luciferase assay; type: functional, organism-based; conditions: Human immunodeficiency virus 1, NL-Lai
# Procedure, shortened: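 TZM-bl cells (2×10^4/well) adhered overnight, then infected with X4 NL-Lai virus (from 293T transfection, titered on TZM-bl) with 20 μg/mL DEAE dextran and serial dilutions of compound. Luciferase read 24 h post infection and normalized to virus-only wells. IC50 taken from curve fit of data pooled from at least three independent experiments.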
# [3] = Cytotoxicity against human TZM-bl cells up to 200 uM after 24 hrs by MTS assay; type: cell-based
# Procedure, shortened: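 TZM-bl cells were seeded and left overnight, then exposed to serial dilutions starting at 200 μM for 24 h. MTS dye reduction was read as OD at 490 nm and normalized to cells in medium only.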
# [4] = test system: Human immunodeficiency virus; assay: Antiviral activity against HIV NL-Lai infected in human TZM-bl cells assessed as inhibition of viral infection at 100 uM treated before viral infection measured after 24 hrs by luciferase assay; type: functional, organism-based
# Procedure, shortened: (§1)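 TZM-bl cells infected with NL-Lai (X4) virus. Compounds at 100 μM were given either before infection or 4 h after infection. In the post-infection arm, unbound virus was washed off with PBS and fresh medium containing compound was added. T20 and AMD3100 controls were used at 2 μM. Luciferase was read 24 h later. Mean ± SD of triplicates.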
# [5] = test system: Human immunodeficiency virus; assay: Antiviral activity against HIV NL-Lai infected in human TZM-bl cells assessed as inhibition of viral infection at 100 uM treated 4 hrs after viral infection measured after 24 hrs by luciferase assay; type: functional, organism-based; procedure, shortened: as §1
# [6] = Critical micelle concentration of the compound; type: physicochemical
# Procedure, shortened: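 Glycolipid stocks in hexane:chloroform:ethanol (11:5:4) were injected 1:1000 into water, with surface tension recorded continuously on a microtensiometer. CMC was taken as the concentration above which surface tension no longer fell. Measured in triplicate.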
SMILES,CPI [1] [mN/meter],IC50 [2] [µM],Activity [3],inhibition [4],inhibition [5],CMC [6] [µM]
CCCCCCCCCCCCCCCC(=O)OC[C@H]1O[C@H](O[C@@H]2O[C@H](CO)[C@@H](O)[C@H](O)[C@H]2O)[C@@H](O)[C@@H](O)[C@@H]1O,18,52.5,Non-toxic,Active,inactive,10
c1cc(CN2CCCNCCNCCCNCC2)ccc1CN1CCCNCCNCCCNCC1,,,,Active,inactive,
CCCCCCCCCCCC(=O)OCC(O)CO (centres undefined) [GLYCEROL MONOLAURATE],,> 100,,,,
CCCCCCCCCCCCCCCC(=O)OC[C@H]1O[C@H](O[C@@H]2O[C@H](CO)[C@H](O)[C@H](O)[C@H]2O)[C@@H](O)[C@@H](O)[C@@H]1OC(=O)CCCCCCCCCCCCCCC,18,> 100,Non-toxic,,,
CCCCCCCCCCCCCCCC(=O)OC[C@H]1O[C@H](O[C@H]2O[C@H](CO)[C@H](O)[C@H](O)[C@H]2O)[C@@H](O)[C@@H](O)[C@@H]1O,,48.4,Non-toxic,Active,inactive,
CCCCCCCCCCCCCCCC(=O)OC[C@H]1O[C@H](OC)[C@@H](O)[C@@H](O)[C@@H]1O,18,> 100,Non-toxic,,,13
CCCCCCCCCCCCCCCC(=O)OC[C@H]1O[C@H](OC)[C@@H](O)[C@@H](O)[C@@H]1OC(=O)CCCCCCCCCCCCCCC,18,> 100,Non-toxic,,,
CCCCCCCCCCCCCCCC(=O)OC[C@H]1O[C@H](O[C@@H]2O[C@H](CO)[C@H](O)[C@H](O)[C@H]2O)[C@@H](O)[C@@H](O)[C@@H]1O,18,> 100,Non-toxic,,,9.8
"CCCCCCCCCCCCCCCCO[C@@H]1O[C@H](CO)C(O)[C@H](O)[C@H]1O (single isomer, unassigned)",,43.5,Non-toxic,Active,inactive,
CCCCCCCCCCCCC/C=C/[C@@H](O)[C@H](CO[C@@H]1O[C@H](CO)[C@H](O)[C@H](O)[C@H]1O)NC(=O)C(O)CCCCCCCCCCCCCCCCCCCCCC (some centres undefined),22,,Non-toxic,,,
CCCCCCCCCCCCCCCC(=O)O[C@@H]1[C@H](O)[C@@H](O[C@@H]2O[C@H](CO)[C@H](O)[C@H](O)[C@H]2O)O[C@H](CO)[C@H]1O,18,76,Non-toxic,Active,inactive,12
